Results as given in ChEMBL document CHEMBL1154944, “Azole-based inhibitors of AKT/PKB for the treatment of cancer” (Bioorg Med Chem Lett, 2010).

Tested on: not listed separately
Experiment: Inhibition of PKA

`Cn1c(=O)[nH]c2ccc(-c3cnc(NC[C@@H](N)Cc4ccc(C(F)(F)F)cc4)s3)cc21` and `N[C@H](CNc1ncc(-c2ccc3[nH]c(=O)sc3c2)s1)Cc1ccc(C(F)(F)F)cc1` are within 1.5-fold of each other in IC50: 0.179 µM for the first, 0.143 µM for the second.

Compared with `N[C@H](CNc1ncc(-c2ccc3cn[nH]c(=O)c3c2)s1)Cc1ccc(C(F)(F)F)cc1`, `N[C@H](CNc1ncc(-c2ccc3c(c2)CCC(=O)N3)s1)Cc1ccc(C(F)(F)F)cc1` is 4.9-fold higher in IC50: 0.485 µM for the first, 2.4 µM for the second.

`N[C@H](CNc1cnc(-c2ccc3cnccc3c2)s1)Cc1ccc(C(F)(F)F)cc1` and `N[C@H](CNc1nnc(-c2ccc3cnccc3c2)o1)Cc1ccc(C(F)(F)F)cc1` are within 1.5-fold of each other in IC50: 0.187 µM for the first, 0.133 µM for the second.

Compared with `N[C@H](CCc1nc(-c2ccc3cnccc3c2)no1)Cc1ccc(C(F)(F)F)cc1`, `N[C@H](CNc1ncc(-c2ccc3cncnc3c2)s1)Cc1ccc(C(F)(F)F)cc1` is 7.8-fold lower in IC50: 0.98 µM for the first, 0.126 µM for the second. The second is the more potent here.

`N[C@H](CNc1ncc(-c2ccc3c(c2)CNC3=O)s1)Cc1ccc(C(F)(F)F)cc1` and `Nc1noc2ccc(-c3cnc(NC[C@@H](N)Cc4ccc(C(F)(F)F)cc4)s3)cc12` are within 1.5-fold of each other in IC50: 0.356 µM for the first, 0.417 µM for the second.

Going from `NC(=O)c1ccc(-c2cnc(NC[C@@H](N)Cc3ccc(C(F)(F)F)cc3)s2)cc1` to `Cn1nc(N)c2ccc(-c3cnc(NC[C@@H](N)Cc4ccc(C(F)(F)F)cc4)s3)cc21`, the IC50 falls from greater than 3 µM to 0.119 µM.

Molecular target: T1, RAC-alpha serine/threonine-protein kinase (Homo sapiens, UniProt P31749)
T1 sequence (P31749 whole entry): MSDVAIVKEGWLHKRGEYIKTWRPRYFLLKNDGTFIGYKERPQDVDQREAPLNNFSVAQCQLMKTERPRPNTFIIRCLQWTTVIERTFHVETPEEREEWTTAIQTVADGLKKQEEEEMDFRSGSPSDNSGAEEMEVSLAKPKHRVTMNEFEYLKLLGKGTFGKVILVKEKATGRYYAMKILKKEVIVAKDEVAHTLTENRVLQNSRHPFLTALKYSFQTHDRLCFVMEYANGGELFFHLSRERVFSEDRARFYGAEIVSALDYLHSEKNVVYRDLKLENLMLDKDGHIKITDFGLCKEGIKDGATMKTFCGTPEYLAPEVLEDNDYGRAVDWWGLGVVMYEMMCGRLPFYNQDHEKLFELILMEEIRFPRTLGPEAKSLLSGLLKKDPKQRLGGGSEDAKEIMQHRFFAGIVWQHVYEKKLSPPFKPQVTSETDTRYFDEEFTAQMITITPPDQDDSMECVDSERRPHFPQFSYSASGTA
Experiment: Inhibition of AKT1 after 10 mins by [gamma33]ATP assay

Compared with `Cn1c(=O)[nH]c2ccc(-c3cnc(NC[C@@H](N)Cc4ccc(C(F)(F)F)cc4)s3)cc21`, `N[C@H](CNc1ncc(-c2ccc3[nH]c(=O)sc3c2)s1)Cc1ccc(C(F)(F)F)cc1` is 1.8-fold higher in IC50: 0.0154 µM for the first, 0.027 µM for the second.

`N[C@H](CNc1ncc(-c2ccc3cn[nH]c(=O)c3c2)s1)Cc1ccc(C(F)(F)F)cc1` and `N[C@H](CNc1ncc(-c2ccc3c(c2)CCC(=O)N3)s1)Cc1ccc(C(F)(F)F)cc1` cannot be ordered by IC50: greater than 1 µM for the first, 3.31 µM for the second.

Compared with `N[C@H](CNc1cnc(-c2ccc3cnccc3c2)s1)Cc1ccc(C(F)(F)F)cc1`, `N[C@H](CNc1nnc(-c2ccc3cnccc3c2)o1)Cc1ccc(C(F)(F)F)cc1` is 4.8-fold lower in IC50: 0.404 µM for the first, 0.085 µM for the second. The second is the more potent here.

Compared with `N[C@H](CCc1nc(-c2ccc3cnccc3c2)no1)Cc1ccc(C(F)(F)F)cc1`, `N[C@H](CNc1ncc(-c2ccc3cncnc3c2)s1)Cc1ccc(C(F)(F)F)cc1` is 46-fold lower in IC50: 1.6 µM for the first, 0.035 µM for the second.

First: N[C@H](CNc1ncc(-c2ccc3c(c2)CNC3=O)s1)Cc1ccc(C(F)(F)F)cc1
Second: Nc1noc2ccc(-c3cnc(NC[C@@H](N)Cc4ccc(C(F)(F)F)cc4)s3)cc12
The IC50 of the first is 4.8-fold lower: 0.095 µM for the first, 0.453 µM for the second.

Compared with `NC(=O)c1ccc(-c2cnc(NC[C@@H](N)Cc3ccc(C(F)(F)F)cc3)s2)cc1`, `Cn1nc(N)c2ccc(-c3cnc(NC[C@@H](N)Cc4ccc(C(F)(F)F)cc4)s3)cc21` is lower in IC50: greater than 3 µM for the first, 2.41 µM for the second. The second is the more potent here.

Molecular target: T1, RAC-alpha serine/threonine-protein kinase
Experiment: Inhibition of human AKT1 in human U87MG cells assessed as PRAS40 phosphorylation after 1 hr by ELISA
Format: cell-based, U-87MG ATCC
In short: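 U-87 MG cells in 5% FBS incubated with inhibitor in threefold serial dilutions for 1 h at 37 °C, then lysed. Phospho-PRAS40 (Thr246) quantified by ELISA and normalized to total PRAS40. Mean ± SD where three or more measurements.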

`Cn1c(=O)[nH]c2ccc(-c3cnc(NC[C@@H](N)Cc4ccc(C(F)(F)F)cc4)s3)cc21` and `N[C@H](CNc1ncc(-c2ccc3[nH]c(=O)sc3c2)s1)Cc1ccc(C(F)(F)F)cc1` are within 1.5-fold of each other in IC50: 0.63 µM for the first, 0.92 µM for the second.

First: N[C@H](CNc1ncc(-c2ccc3cncnc3c2)s1)Cc1ccc(C(F)(F)F)cc1
Second: N[C@H](CNc1ncc(-c2ccc3c(c2)CNC3=O)s1)Cc1ccc(C(F)(F)F)cc1
The IC50 of the first is 4.6-fold lower: 1.3 µM for the first, 6 µM for the second.

Molecular target: Cyclin-dependent kinase 2 (Homo sapiens, UniProt P24941)
Experiment: Inhibition of CDK2

`Cn1c(=O)[nH]c2ccc(-c3cnc(NC[C@@H](N)Cc4ccc(C(F)(F)F)cc4)s3)cc21` and `N[C@H](CNc1ncc(-c2ccc3[nH]c(=O)sc3c2)s1)Cc1ccc(C(F)(F)F)cc1` are within 1.5-fold of each other in IC50: 0.276 µM for the first, 0.285 µM for the second.

`N[C@H](CNc1ncc(-c2ccc3cn[nH]c(=O)c3c2)s1)Cc1ccc(C(F)(F)F)cc1` and `N[C@H](CNc1ncc(-c2ccc3c(c2)CCC(=O)N3)s1)Cc1ccc(C(F)(F)F)cc1` cannot be ordered by IC50: greater than 1 µM for the first, greater than 25 µM for the second.

Going from `N[C@H](CNc1cnc(-c2ccc3cnccc3c2)s1)Cc1ccc(C(F)(F)F)cc1` to `N[C@H](CNc1nnc(-c2ccc3cnccc3c2)o1)Cc1ccc(C(F)(F)F)cc1`, the IC50 falls from 1.07 µM to 0.348 µM (3.1-fold).

First: N[C@H](CCc1nc(-c2ccc3cnccc3c2)no1)Cc1ccc(C(F)(F)F)cc1
Second: N[C@H](CNc1ncc(-c2ccc3cncnc3c2)s1)Cc1ccc(C(F)(F)F)cc1
The IC50 of the first is 34-fold higher: 4.63 µM for the first, 0.136 µM for the second.

`N[C@H](CNc1ncc(-c2ccc3c(c2)CNC3=O)s1)Cc1ccc(C(F)(F)F)cc1` and `Nc1noc2ccc(-c3cnc(NC[C@@H](N)Cc4ccc(C(F)(F)F)cc4)s3)cc12` cannot be ordered by IC50: greater than 9 µM for the first, greater than 2 µM for the second.

`NC(=O)c1ccc(-c2cnc(NC[C@@H](N)Cc3ccc(C(F)(F)F)cc3)s2)cc1` and `Cn1nc(N)c2ccc(-c3cnc(NC[C@@H](N)Cc4ccc(C(F)(F)F)cc4)s3)cc21` cannot be ordered by IC50: greater than 10 µM for the first, greater than 2 µM for the second.

Tested on: U-87MG ATCC
Experiment: Selectivity ratio of IC50 for AKT1 in human U87MG cells to IC50 for AKT1
Format: cell-based

For `N[C@H](CNc1ncc(-c2ccc3cncnc3c2)s1)Cc1ccc(C(F)(F)F)cc1`, the Ratio IC50 was 37.
